Test results reported in ChEMBL document CHEMBL3352115, “Discovery of APD334: Design of a Clinical Stage Functional Antagonist of the Sphingosine-1-phosphate-1 Receptor” (ACS Med Chem Lett, 2014).
Active and inactive are the calls of the source. The calls are words filed in the database; no cut-off is given here.

Columns and labels:
Rattus norvegicus [1] = assay: Reduction in peripheral lymphocyte count in orally dosed rat measured after 24 hrs; format: ADME, organism-based
Rhesus monkey = assay: Reduction in peripheral lymphocyte count in orally dosed monkey measured after 24 hrs; format: ADME, organism-based; conditions: Macaca mulatta
[2] = Protein binding in rat plasma; format: ADME, cell-free; conditions: read-out: PPB (converted)
[3] = Drug level in Sprague-Dawley rat brain at 14.5 ug/hr/kg dosed as constant infusion measured after 48 hrs; format: ADME, organism-based; conditions: iv, read-out: Drug uptake
Outline: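 Male Sprague–Dawley rats given constant infusion at 14.5 μg/h/kg for 48 h; brain and plasma concentrations measured at 48 h.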

Mus musculus [4] = assay: Prevention of onset and severity of disease in C57Bl/6 mouse experimental autoimmune encephalomyelitis model of multiple sclerosis at 0.3 to 3 mg/kg dosed once daily beginning on day 3 and continued to day 25; format: functional, organism-based
Outline: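 Female C57Bl/6 mice immunized with MOG35–55 as autoantigen; oral dosing once daily from day 3 to day 25 in 0.5% methylcellulose vehicle; clinical scores followed beyond end of dosing.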

Rattus norvegicus [5] = assay: Reduction in ankle diameter in Lewis rat collagen-induced arthritis model at 1 mg/kg, po qd measured on day 17 (reference value: +/- inches); format: functional
Outline: (§1)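 Female Lewis rats with collagen-induced arthritis, prophylactic daily oral dosing; ankle diameter (inches) and body weight recorded at day 17 end point; mean ± SEM.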

Rattus norvegicus [6] = assay: Reduction in ankle diameter in Lewis rat collagen-induced arthritis model at 3 mg/kg, po qd measured on day 17 (reference value: +/- inches); format: functional; outline: as §1
Cytochrome P450 3A4 = Cytochrome P450 3A4 (Homo sapiens, UniProt P08684); assay: Inhibition of CYP3A4 (unknown origin); format: ADME
Chain of Cytochrome P450 3A4 (P08684 whole entry): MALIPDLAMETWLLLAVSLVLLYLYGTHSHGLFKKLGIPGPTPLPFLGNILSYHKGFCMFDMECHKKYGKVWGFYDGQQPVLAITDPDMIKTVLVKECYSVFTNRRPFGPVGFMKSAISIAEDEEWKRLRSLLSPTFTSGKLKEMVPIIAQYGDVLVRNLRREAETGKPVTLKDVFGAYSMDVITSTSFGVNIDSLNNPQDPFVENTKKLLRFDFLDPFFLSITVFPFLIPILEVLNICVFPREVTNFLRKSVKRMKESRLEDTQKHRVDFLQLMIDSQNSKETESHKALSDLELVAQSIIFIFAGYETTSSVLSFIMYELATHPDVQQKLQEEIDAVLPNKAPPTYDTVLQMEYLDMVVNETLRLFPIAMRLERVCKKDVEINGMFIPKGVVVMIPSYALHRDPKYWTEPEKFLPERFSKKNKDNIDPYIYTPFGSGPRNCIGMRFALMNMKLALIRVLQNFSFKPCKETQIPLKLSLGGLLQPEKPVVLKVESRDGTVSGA

Adenosine receptor A3 = Adenosine receptor A3 (Homo sapiens, UniProt P0DMS8); assay: Binding affinity to human adenosine A3 receptor
Chain of Adenosine receptor A3 (P0DMS8 whole entry): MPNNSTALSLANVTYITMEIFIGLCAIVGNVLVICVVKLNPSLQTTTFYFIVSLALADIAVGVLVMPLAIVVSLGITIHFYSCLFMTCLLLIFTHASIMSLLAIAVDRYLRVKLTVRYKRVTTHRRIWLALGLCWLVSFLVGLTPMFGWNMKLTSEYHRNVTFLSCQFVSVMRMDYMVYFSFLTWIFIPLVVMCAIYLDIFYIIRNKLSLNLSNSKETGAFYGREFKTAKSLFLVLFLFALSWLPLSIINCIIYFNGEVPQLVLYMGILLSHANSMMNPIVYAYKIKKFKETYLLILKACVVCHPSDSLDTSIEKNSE

[7] = Activation of Inward rectifier potassium channel in human atrial myocytes; format: cell-based; conditions: Cardiac atrium
Outline: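 In vitro activation of the inward-rectifying potassium channel (IKACh) in human atrial myocytes, run alongside S1P as reference agonist; potency expressed as EC50.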

Salmonella typhimurium = assay: Genotoxicity in Salmonella typhimurium in presence of rat liver S9 fraction by Ames bacterial reverse mutation assay; format: toxicity, organism-based; conditions: salmonella enterica subsp. enterica serovar typhimurium
[8] = target: T1, Voltage-gated inwardly rectifying potassium channel KCNH2 (Homo sapiens, UniProt Q12809); assay: Displacement of [3H]astemizole from human ERG
T1 sequence (Q12809 whole entry): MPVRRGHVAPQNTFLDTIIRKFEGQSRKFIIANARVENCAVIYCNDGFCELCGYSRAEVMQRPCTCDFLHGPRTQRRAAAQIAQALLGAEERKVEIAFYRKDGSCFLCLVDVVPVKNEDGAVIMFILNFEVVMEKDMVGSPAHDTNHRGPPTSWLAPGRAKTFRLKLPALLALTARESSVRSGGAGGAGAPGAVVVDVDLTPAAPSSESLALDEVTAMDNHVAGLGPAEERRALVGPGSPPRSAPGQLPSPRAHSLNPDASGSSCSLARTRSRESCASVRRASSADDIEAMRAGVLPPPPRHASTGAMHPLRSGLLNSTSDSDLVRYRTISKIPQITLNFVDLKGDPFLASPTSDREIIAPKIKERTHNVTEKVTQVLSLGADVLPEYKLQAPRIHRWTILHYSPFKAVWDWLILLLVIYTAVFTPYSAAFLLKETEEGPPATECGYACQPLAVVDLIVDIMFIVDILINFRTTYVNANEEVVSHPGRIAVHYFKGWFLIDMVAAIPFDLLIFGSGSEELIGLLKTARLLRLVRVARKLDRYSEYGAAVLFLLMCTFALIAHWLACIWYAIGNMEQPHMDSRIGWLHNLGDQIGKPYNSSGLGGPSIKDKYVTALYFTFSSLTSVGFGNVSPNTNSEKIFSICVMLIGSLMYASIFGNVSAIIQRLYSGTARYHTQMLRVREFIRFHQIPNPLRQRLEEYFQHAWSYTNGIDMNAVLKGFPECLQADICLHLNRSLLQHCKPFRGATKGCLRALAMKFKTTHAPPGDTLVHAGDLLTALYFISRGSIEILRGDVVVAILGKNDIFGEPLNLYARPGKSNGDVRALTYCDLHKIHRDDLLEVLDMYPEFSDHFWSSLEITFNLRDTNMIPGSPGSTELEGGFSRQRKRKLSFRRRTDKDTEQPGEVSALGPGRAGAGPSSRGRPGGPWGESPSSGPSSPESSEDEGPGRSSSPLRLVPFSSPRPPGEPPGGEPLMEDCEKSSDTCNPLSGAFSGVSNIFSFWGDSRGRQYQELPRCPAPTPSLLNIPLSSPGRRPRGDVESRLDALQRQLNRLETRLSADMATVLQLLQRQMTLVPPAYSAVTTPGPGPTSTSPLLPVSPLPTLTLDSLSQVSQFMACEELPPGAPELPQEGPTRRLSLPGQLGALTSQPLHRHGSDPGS
Outline: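 hERG interaction assessed by [³H]-astemizole binding displacement.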

[9] = target: T1, Voltage-gated inwardly rectifying potassium channel KCNH2; assay: Inhibition of human ERG by patch clamp assay
Canis familiaris [10] = assay: Effect on pulse pressure in telemeterized dog up to 40 mg/kg; format: ADME, organism-based, Canis lupus familiaris; set-up: dose 40 mg/kg; conditions: in vivo
Outline: (§2)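 Telemeterized dogs dosed at levels up to 40 mg/kg; pulse pressure, heart rate, body temperature and ECG parameters monitored.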

Canis familiaris [11] = assay: Effect on heart rate in telemeterized dog up to 40 mg/kg; format: ADME, organism-based, Canis lupus familiaris; set-up: dose 40 mg/kg; conditions: in vivo; outline: as §2
Rattus norvegicus [12] = assay: Effect on respiratory function in Sprague-Dawley rat up to 350 mg/kg; format: ADME, organism-based; set-up: dose 350 mg/kg; conditions: in vivo
Outline: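 CNS (neurobehavioral) and respiratory safety studies in SD rats, doses up to 350 mg/kg.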

Rattus norvegicus [13] = assay: Toxicity in Sprague-Dawley rat assessed as induction of CNS clinical changes at 1000 mg/kg during 14 day repeat dose study; format: organism-based, Central nervous system; set-up: dose 1000 mg/kg; conditions: in vivo, 336 h
Outline: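 14-day repeat-dose rat toxicity study with dose groups of 30, 100, 300 and 1000 mg/kg; animals monitored for tolerability, mortality and CNS clinical signs.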

Rattus norvegicus [14] = assay: Effect on liver function in Sprague-Dawley rat at 30 to 1000 mg/kg; format: ADME, organism-based; set-up: dose 30-1000 mg/kg; conditions: in vivo
[15] = target: T2, Sphingosine 1-phosphate receptor 1 (Homo sapiens, UniProt P21453); assay: Agonist activity at human S1P1 receptor assessed as cAMP accumulation by HTRF assay relative to S1P; format: functional
T2 sequence (P21453 whole entry): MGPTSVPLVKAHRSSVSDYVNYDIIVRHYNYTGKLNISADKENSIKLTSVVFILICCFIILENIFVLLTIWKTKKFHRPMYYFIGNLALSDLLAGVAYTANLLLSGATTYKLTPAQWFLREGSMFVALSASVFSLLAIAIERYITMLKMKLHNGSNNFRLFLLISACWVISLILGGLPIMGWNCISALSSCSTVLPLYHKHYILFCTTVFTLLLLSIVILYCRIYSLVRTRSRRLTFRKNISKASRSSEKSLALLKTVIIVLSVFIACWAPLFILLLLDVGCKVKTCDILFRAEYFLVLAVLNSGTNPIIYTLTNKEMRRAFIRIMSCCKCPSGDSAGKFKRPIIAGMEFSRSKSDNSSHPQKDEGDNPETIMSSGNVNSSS
Outline: (§3)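 HTRF cyclase (cAMP) functional assay at S1P1 of each species; EC50 taken as mean of three or more replicates; efficacy given as % agonism relative to S1P.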

[16] = Oral bioavailability in rat; format: ADME, organism-based; conditions: in vivo
[17] = Cmax in rat at 1 mg/kg equivalent, po; format: ADME, organism-based; set-up: dose 1 mg/kg, route oral; conditions: in vivo
Outline: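 SD rat given L-arginine salt orally as a solution in sterile water, 1.0 mg/kg free-acid equivalent; Cmax measured.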

[18] = target: Sphingosine 1-phosphate receptor 1 (Mus musculus) (UniProt O08530); assay: Agonist activity at mouse S1P1 receptor assessed as cAMP accumulation by HTRF assay relative to S1P; format: functional; outline: as §3
Chain of Sphingosine 1-phosphate receptor 1 (Mus musculus) (O08530 whole entry): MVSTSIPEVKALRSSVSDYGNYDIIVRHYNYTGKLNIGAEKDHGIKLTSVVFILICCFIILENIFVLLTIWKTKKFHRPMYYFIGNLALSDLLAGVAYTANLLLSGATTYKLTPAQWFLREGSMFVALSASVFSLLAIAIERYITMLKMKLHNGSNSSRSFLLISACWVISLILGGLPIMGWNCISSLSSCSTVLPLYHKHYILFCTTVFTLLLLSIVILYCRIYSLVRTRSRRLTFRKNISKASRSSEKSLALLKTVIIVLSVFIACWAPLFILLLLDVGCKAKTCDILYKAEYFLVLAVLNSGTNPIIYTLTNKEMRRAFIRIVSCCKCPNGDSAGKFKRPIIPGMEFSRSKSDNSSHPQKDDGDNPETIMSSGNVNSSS

[19] = target: Sphingosine-1-phosphate receptor 1 (Canis lupus familiaris) (UniProt W5VNF7); assay: Agonist activity at dog S1P1 receptor assessed as cAMP accumulation by HTRF assay relative to S1P; format: functional; outline: as §3
Chain of Sphingosine-1-phosphate receptor 1 (Canis lupus familiaris) (W5VNF7 as listed by the source): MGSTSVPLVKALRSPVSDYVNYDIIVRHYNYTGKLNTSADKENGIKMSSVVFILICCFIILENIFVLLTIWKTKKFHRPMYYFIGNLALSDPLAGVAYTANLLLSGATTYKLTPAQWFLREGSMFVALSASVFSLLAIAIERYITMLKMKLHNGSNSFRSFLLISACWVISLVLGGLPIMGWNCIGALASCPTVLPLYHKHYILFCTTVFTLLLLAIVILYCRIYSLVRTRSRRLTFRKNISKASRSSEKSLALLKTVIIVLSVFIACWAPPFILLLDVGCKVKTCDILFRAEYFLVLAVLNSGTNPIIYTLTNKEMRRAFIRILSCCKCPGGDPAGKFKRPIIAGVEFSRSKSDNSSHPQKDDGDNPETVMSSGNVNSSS

[20] = target: Sphingosine 1-phosphate receptor 1 (Macaca mulatta) (UniProt H9EUW9); assay: Agonist activity at monkey S1P1 receptor assessed as cAMP accumulation by HTRF assay relative to S1P; format: functional; outline: as §3
Chain of Sphingosine 1-phosphate receptor 1 (Macaca mulatta) (H9EUW9 as listed by the source): as the sequence (P21453 whole entry) above, with P3S, H12L, I37T, K41R, S189P, I241M, E365D counted along it

[21] = target: T2, Sphingosine 1-phosphate receptor 1; assay: Agonist activity at human S1P1 receptor by beta-arrestin recruitment assay relative to S1P
[22] = target: Sphingosine 1-phosphate receptor 4 (Homo sapiens) (UniProt O95977); assay: Agonist activity at human S1P4 receptor by beta-arrestin recruitment assay relative to S1P
Chain of Sphingosine 1-phosphate receptor 4 (Homo sapiens) (O95977 whole entry): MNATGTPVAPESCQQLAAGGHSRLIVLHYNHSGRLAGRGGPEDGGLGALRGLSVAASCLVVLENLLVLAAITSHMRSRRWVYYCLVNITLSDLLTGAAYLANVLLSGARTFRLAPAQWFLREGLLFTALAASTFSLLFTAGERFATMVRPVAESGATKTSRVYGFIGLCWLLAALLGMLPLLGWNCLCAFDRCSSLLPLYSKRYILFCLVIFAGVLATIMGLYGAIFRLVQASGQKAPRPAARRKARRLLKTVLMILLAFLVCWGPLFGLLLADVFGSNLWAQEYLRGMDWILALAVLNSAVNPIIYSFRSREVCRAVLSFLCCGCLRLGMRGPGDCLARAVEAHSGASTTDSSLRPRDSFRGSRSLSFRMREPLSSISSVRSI

[23] = target: Sphingosine 1-phosphate receptor 5 (Homo sapiens) (UniProt Q9H228); assay: Agonist activity at human S1P5 receptor by beta-arrestin recruitment assay relative to S1P
Chain of Sphingosine 1-phosphate receptor 5 (Homo sapiens) (Q9H228 whole entry): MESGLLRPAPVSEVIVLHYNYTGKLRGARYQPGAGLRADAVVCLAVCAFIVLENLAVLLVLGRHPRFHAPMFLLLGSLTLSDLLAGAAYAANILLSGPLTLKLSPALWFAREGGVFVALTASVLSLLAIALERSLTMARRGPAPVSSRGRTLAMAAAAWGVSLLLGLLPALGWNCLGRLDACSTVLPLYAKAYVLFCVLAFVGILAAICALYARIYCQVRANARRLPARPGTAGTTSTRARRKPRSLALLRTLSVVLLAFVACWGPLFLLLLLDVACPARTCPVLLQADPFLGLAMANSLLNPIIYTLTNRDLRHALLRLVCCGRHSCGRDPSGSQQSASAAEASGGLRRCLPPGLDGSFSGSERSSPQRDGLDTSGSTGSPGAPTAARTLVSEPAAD

[24] = Half life in monkey liver microsomes; format: ADME, Macaca mulatta; conditions: rhesus monkey
Outline: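 Stability on incubation with liver microsomes of each species; half-life reported.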

[25] = Systemic clearance in rat at 1 mg/kg, iv; format: ADME, organism-based; set-up: dose 1 mg/kg, route intravenous; conditions: in vivo
Mus musculus [26] = assay: Systemic clearance in mouse at 1 mg/kg, iv relative to liver blood flow; format: ADME, organism-based; set-up: dose 1 mg/kg, route intravenous; conditions: in vivo
Canis familiaris [27] = assay: Systemic clearance in dog at 1 mg/kg, iv relative to liver blood flow; format: ADME, organism-based, Canis lupus familiaris; set-up: dose 1 mg/kg, route intravenous; conditions: in vivo
[28] = Volume of distribution at steady state in mouse at 1 mg/kg, iv; format: ADME, organism-based; set-up: dose 1 mg/kg, route intravenous; conditions: in vivo, read-out: Vdss
[29] = Cmax in mouse at 1 mg/kg, iv or 1 mg/kg, po; format: ADME, organism-based; conditions: in vivo
Outline: (§4)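 Preclinical iv/po PK; amorphous free acid dosed orally as a suspension in 0.5% methyl cellulose; clearance and Vss from intravenous administration.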

[30] = Cmax in dog at 1 mg/kg, iv or 3 mg/kg, po; format: ADME, organism-based, Canis lupus familiaris; conditions: in vivo; outline: as §4
[31] = Cmax in monkey at 1 mg/kg, iv or 3 mg/kg, po; format: ADME, organism-based, Macaca mulatta; conditions: rhesus monkey, in vivo; outline: as §4
[32] = Tmax in rat at 1 mg/kg, iv or 1 mg/kg, po; format: ADME, organism-based; conditions: in vivo
[33] = Tmax in dog at 1 mg/kg, iv or 3 mg/kg, po; format: ADME, organism-based, Canis lupus familiaris; conditions: in vivo
[34] = Tmax in monkey at 1 mg/kg, iv or 3 mg/kg, po; format: ADME, organism-based, Macaca mulatta; conditions: rhesus monkey, in vivo
[35] = AUC (0 to infinity) in monkey at 1 mg/kg, iv or 3 mg/kg, po; format: ADME, organism-based, Macaca mulatta; conditions: rhesus monkey, plasma; outline: as §4
[36] = Elimination half life in rat at 1 mg/kg, po; format: ADME, organism-based; set-up: dose 1 mg/kg, route oral; conditions: in vivo, read-out: beta t1/2 (converted); outline: as §4
[37] = Elimination half life in dog at 3 mg/kg, po; format: ADME, organism-based, Canis lupus familiaris; set-up: dose 3 mg/kg, route oral; conditions: in vivo, read-out: beta t1/2 (converted); outline: as §4
[38] = Elimination half life in monkey at 3 mg/kg, po; format: ADME, organism-based, Macaca mulatta; set-up: dose 3 mg/kg, route oral; conditions: rhesus monkey, in vivo, read-out: beta t1/2 (converted); outline: as §4
[39] = Oral bioavailability in mouse at 1 mg/kg; format: ADME, organism-based; conditions: in vivo
[40] = Oral bioavailability in monkey at 3 mg/kg; format: ADME, organism-based, Macaca mulatta; conditions: rhesus monkey, in vivo

O=C(O)C[C@H]1CCc2c1[nH]c1ccc(OCc3ccc(C4CCCC4)c(C(F)(F)F)c3)cc21 [ETRASIMOD]
IC50 (Rattus norvegicus [1]): 51 nM | IC50 (Rhesus monkey): 98 nM | fraction unbound [2]: 0.02 | concentration at 48 h [3]: 210 nM | Activity (Mus musculus [4]): Active | Activity (Rattus norvegicus [5]): 0.2803 inches | Activity (Rattus norvegicus [6]): 0.269 inches | IC50 (Cytochrome P450 3A4): > 50000 nM | IC50 (Adenosine receptor A3): 3300 nM | EC50 [7]: 29.9 nM | Activity (Salmonella typhimurium): Non-toxic | IC50 [8]: > 30000 nM | IC50 [9]: > 30000 nM | Activity (Canis familiaris [10]): Non-toxic | Activity (Canis familiaris [11]): Non-toxic | Activity (Rattus norvegicus [12]): Non-toxic | Activity (Rattus norvegicus [13]): Toxic | Activity (Rattus norvegicus [14]): Non-toxic | Emax [15]: 102% | bioavailability [16]: 54% | Cmax [17]: 361 ng/mL | Emax [18]: 95% | Emax [19]: 87% | Emax [20]: 95% | Emax [21]: 110% | Emax [22]: 63% | Emax [23]: 73% | half-life [24]: > 1 h | clearance [25]: 2.42 mL/min/kg | CL (Mus musculus [26]): 2% | CL (Canis familiaris [27]): 0.746% | Vd [28]: 1.93 L/kg | Cmax [29]: 780 ng/mL | Cmax [30]: 3710 ng/mL | Cmax [31]: 2870 ng/mL | Tmax [32]: 7.33 h | Tmax [33]: 7.33 h | Tmax [34]: 3.33 h | AUC(0-inf) [35]: 23100 ng·h/mL | half-life [36]: 9.64 h | half-life [37]: 28.8 h | half-life [38]: 6.37 h | bioavailability [39]: 100% | bioavailability [40]: 43.8%
